In ChEMBL document CHEMBL1153232, “Synthesis and screening of a CaaL peptide library versus FTase reveals a surprising number of substrates” (Bioorg Med Chem Lett, 2010):
The source made the active and inactive calls. The rule behind the calls is not given here. Peptide text beside a SMILES is read from it. * marks the point of attachment. Dansyl = CN(C)c1cccc2c(S(=O)(=O)*)cccc12

Key:
[1] = target: Protein farnesyltransferase subunit beta (Homo sapiens) (UniProt P49356); assay: Substrate activity for FTase assessed as increase in fluorescence by spectrofluorimetry in presence of farnesyl diphosphate relative to DnGCVLS; design: concentration or dose not given beside the values
[2] = target: Protein farnesyltransferase subunit beta (Homo sapiens) (UniProt P49356); assay: Activity at FTase assessed as formation of farnesylated peptide after 60 mins by HPLC
Outline: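 Peptide (3 μM) with 9 μM FPP and recombinant mammalian FTase (0.05 μM), incubated 60 min. HPLC scored conversion to farnesylated peptide: complete; nearly complete; 25% to 50%; less than 25%; no product.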

[3] = target: Protein farnesyltransferase subunit beta (Homo sapiens) (UniProt P49356); assay: Ratio of kcat to km for FTase in presence of farnesyl diphosphate
Outline: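 Steady-state kinetics at saturating FPP (10 μM), 0.2-10 μM dansyl peptide, 20-100 nM FTase (at least 5-fold below peptide). Buffer: 50 mM HEPPSO pH 7.8, 5 mM TCEP, 5 mM MgCl2, 25 °C. Peptide preincubated 20 min in buffer, then FTase and FPP added. Fluorescence (ex 340, em 520 nm) followed over time and converted to kcat/KM.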

Protein farnesyltransferase subunit beta (Homo sapiens), sequence (P49356 whole entry): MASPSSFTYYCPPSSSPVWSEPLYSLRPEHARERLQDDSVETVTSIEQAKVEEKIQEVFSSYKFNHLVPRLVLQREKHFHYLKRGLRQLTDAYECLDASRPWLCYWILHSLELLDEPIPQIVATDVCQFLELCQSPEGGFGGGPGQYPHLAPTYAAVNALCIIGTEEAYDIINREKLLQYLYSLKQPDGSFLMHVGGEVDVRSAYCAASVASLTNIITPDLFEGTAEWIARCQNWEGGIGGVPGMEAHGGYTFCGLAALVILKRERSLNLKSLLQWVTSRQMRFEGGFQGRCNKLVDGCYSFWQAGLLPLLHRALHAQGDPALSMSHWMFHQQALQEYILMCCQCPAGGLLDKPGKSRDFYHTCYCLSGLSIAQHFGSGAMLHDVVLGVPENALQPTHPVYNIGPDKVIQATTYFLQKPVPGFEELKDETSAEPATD

Structure (SMILES) | Activity [1] [%] | Activity [2] | Ratio [3] [mM⁻¹ s⁻¹]
CC(C)C[C@H](NC(=O)[C@H](CCC(N)=O)NC(=O)[C@H](CC(C)C)NC(=O)[C@H](CS)NC(=O)CNS(=O)(=O)c1cccc2c(N(C)C)cccc12)C(=O)O (Dansyl-GCLQL-OH) | 0 | < 25% | 
CC(C)C[C@H](NC(=O)[C@H](CC(C)C)NC(=O)[C@H](CCC(N)=O)NC(=O)[C@H](CS)NC(=O)CNS(=O)(=O)c1cccc2c(N(C)C)cccc12)C(=O)O (Dansyl-GCQLL-OH) | 0 | < 25% | 
CC[C@H](C)[C@H](NC(=O)[C@H](CC(C)C)NC(=O)[C@H](CS)NC(=O)CNS(=O)(=O)c1cccc2c(N(C)C)cccc12)C(=O)N[C@@H](CC(C)C)C(=O)O (Dansyl-GCLIL-OH) | < 5 | Active | 
CSCC[C@H](NC(=O)[C@H](CC(C)C)NC(=O)[C@H](CS)NC(=O)CNS(=O)(=O)c1cccc2c(N(C)C)cccc12)C(=O)N[C@@H](CC(C)C)C(=O)O (Dansyl-GCLML-OH) | 9 | Active | 8.1
CC(C)C[C@H](NC(=O)[C@@H]1CCCN1C(=O)[C@H](CC(N)=O)NC(=O)[C@H](CS)NC(=O)CNS(=O)(=O)c1cccc2c(N(C)C)cccc12)C(=O)O (Dansyl-GCNPL-OH) | 0 | inactive | 
CC(C)C[C@H](NC(=O)[C@H](CC(N)=O)NC(=O)[C@H](CCC(N)=O)NC(=O)[C@H](CS)NC(=O)CNS(=O)(=O)c1cccc2c(N(C)C)cccc12)C(=O)O (Dansyl-GCQNL-OH) | 0 | inactive | 
CC[C@H](C)[C@H](NC(=O)[C@H](CC(N)=O)NC(=O)[C@H](CS)NC(=O)CNS(=O)(=O)c1cccc2c(N(C)C)cccc12)C(=O)N[C@@H](CC(C)C)C(=O)O (Dansyl-GCNIL-OH) | 22 | Active | 12
CC(C)C[C@H](NC(=O)[C@H](CC(C)C)NC(=O)[C@H](CO)NC(=O)[C@H](CS)NC(=O)CNS(=O)(=O)c1cccc2c(N(C)C)cccc12)C(=O)O (Dansyl-GCSLL-OH) | 0 | < 25% | 
CC(C)C[C@H](NC(=O)[C@H](CC(C)C)NC(=O)[C@H](CC(C)C)NC(=O)[C@H](CS)NC(=O)CNS(=O)(=O)c1cccc2c(N(C)C)cccc12)C(=O)O (Dansyl-GCLLL-OH) | < 5 |  | 
CC[C@H](C)[C@H](NC(=O)[C@@H]1CCCN1C(=O)[C@H](CS)NC(=O)CNS(=O)(=O)c1cccc2c(N(C)C)cccc12)C(=O)N[C@@H](CC(C)C)C(=O)O (Dansyl-GCPIL-OH) | < 5 |  | 
CC(C)C[C@H](NC(=O)[C@H](CC(C)C)NC(=O)[C@H](CS)NC(=O)[C@H](CS)NC(=O)CNS(=O)(=O)c1cccc2c(N(C)C)cccc12)C(=O)O (Dansyl-GCCLL-OH) | < 5 |  | 
CC(C)C[C@H](NC(=O)[C@@H]1CCCN1C(=O)[C@H](Cc1cnc[nH]1)NC(=O)[C@H](CS)NC(=O)CNS(=O)(=O)c1cccc2c(N(C)C)cccc12)C(=O)O (Dansyl-GCHPL-OH) | 0 | inactive | 
CC(C)C[C@H](NC(=O)[C@H](C)NC(=O)[C@H](Cc1cnc[nH]1)NC(=O)[C@H](CS)NC(=O)CNS(=O)(=O)c1cccc2c(N(C)C)cccc12)C(=O)O (Dansyl-GCHAL-OH) | 0 | inactive | 
CSCC[C@H](NC(=O)[C@H](CS)NC(=O)CNS(=O)(=O)c1cccc2c(N(C)C)cccc12)C(=O)N[C@@H](CCC(=O)O)C(=O)N[C@@H](CC(C)C)C(=O)O (Dansyl-GCMEL-OH) | 0 | inactive | 
CC(C)C[C@H](NC(=O)[C@H](CC(C)C)NC(=O)[C@H](CCCNC(=N)N)NC(=O)[C@H](CS)NC(=O)CNS(=O)(=O)c1cccc2c(N(C)C)cccc12)C(=O)O (Dansyl-GCRLL-OH) | < 5 |  | 
CC[C@H](C)[C@H](NC(=O)[C@H](CS)NC(=O)CNS(=O)(=O)c1cccc2c(N(C)C)cccc12)C(=O)N[C@@H](CC(C)C)C(=O)N[C@@H](CC(C)C)C(=O)O (Dansyl-GCILL-OH) | 15 | Active | 8
CC(C)C[C@H](NC(=O)[C@H](CCCCN)NC(=O)[C@H](CCC(=O)O)NC(=O)[C@H](CS)NC(=O)CNS(=O)(=O)c1cccc2c(N(C)C)cccc12)C(=O)O (Dansyl-GCEKL-OH) | 0 | inactive | 
CC(C)C[C@H](NC(=O)[C@H](Cc1ccc(O)cc1)NC(=O)[C@H](C)NC(=O)[C@H](CS)NC(=O)CNS(=O)(=O)c1cccc2c(N(C)C)cccc12)C(=O)O (Dansyl-GCAYL-OH) | 0 | inactive | 
CC(C)C[C@H](NC(=O)[C@H](Cc1ccccc1)NC(=O)[C@H](CO)NC(=O)[C@H](CS)NC(=O)CNS(=O)(=O)c1cccc2c(N(C)C)cccc12)C(=O)O (Dansyl-GCSFL-OH) | 0 | inactive | 
CC(C)C[C@H](NC(=O)[C@H](CCC(N)=O)NC(=O)[C@H](CO)NC(=O)[C@H](CS)NC(=O)CNS(=O)(=O)c1cccc2c(N(C)C)cccc12)C(=O)O (Dansyl-GCSQL-OH) | 0 | inactive | 
CC(C)C[C@H](NC(=O)[C@H](CO)NC(=O)[C@H](CS)NC(=O)[C@H](CS)NC(=O)CNS(=O)(=O)c1cccc2c(N(C)C)cccc12)C(=O)O (Dansyl-GCCSL-OH) | 0 | inactive | 

Second part, the compound after the results:

Activity [1] [%] | Activity [2] | Ratio [3] [mM⁻¹ s⁻¹] | Structure (SMILES)
0 |  |  | CC(C)C[C@H](NC(=O)[C@H](CC(C)C)NC(=O)[C@@H](NC(=O)[C@H](CS)NC(=O)CNS(=O)(=O)c1cccc2c(N(C)C)cccc12)[C@@H](C)O)C(=O)O (Dansyl-GCTLL-OH)
0 | inactive |  | CC(C)C[C@H](NC(=O)[C@H](C)NC(=O)[C@@H](NC(=O)[C@H](CS)NC(=O)CNS(=O)(=O)c1cccc2c(N(C)C)cccc12)[C@@H](C)O)C(=O)O (Dansyl-GCTAL-OH)
18 | Active | 5 | CC[C@H](C)[C@H](NC(=O)[C@H](CO)NC(=O)[C@H](CS)NC(=O)CNS(=O)(=O)c1cccc2c(N(C)C)cccc12)C(=O)N[C@@H](CC(C)C)C(=O)O (Dansyl-GCSIL-OH)
0 | inactive |  | CC(C)C[C@H](NC(=O)CNC(=O)[C@H](CC(C)C)NC(=O)[C@H](CS)NC(=O)CNS(=O)(=O)c1cccc2c(N(C)C)cccc12)C(=O)O (Dansyl-GCLGL-OH)
0 | inactive |  | CC(C)C[C@H](NC(=O)[C@H](CCC(N)=O)NC(=O)CNC(=O)[C@H](CS)NC(=O)CNS(=O)(=O)c1cccc2c(N(C)C)cccc12)C(=O)O (Dansyl-GCGQL-OH)
71 | Active | 27 | CC[C@H](C)[C@H](NC(=O)[C@H](C)NC(=O)[C@H](CS)NC(=O)CNS(=O)(=O)c1cccc2c(N(C)C)cccc12)C(=O)N[C@@H](CC(C)C)C(=O)O (Dansyl-GCAIL-OH)
0 | inactive |  | CC(C)C[C@H](NC(=O)[C@@H](NC(=O)[C@H](CO)NC(=O)[C@H](CS)NC(=O)CNS(=O)(=O)c1cccc2c(N(C)C)cccc12)[C@@H](C)O)C(=O)O (Dansyl-GCSTL-OH)
< 5 |  |  | CC(C)C[C@H](NC(=O)[C@H](CC(C)C)NC(=O)[C@@H](NC(=O)[C@H](CS)NC(=O)CNS(=O)(=O)c1cccc2c(N(C)C)cccc12)C(C)C)C(=O)O (Dansyl-GCVLL-OH)
< 5 |  |  | CC(C)C[C@H](NC(=O)[C@H](CC(C)C)NC(=O)[C@H](C)NC(=O)[C@H](CS)NC(=O)CNS(=O)(=O)c1cccc2c(N(C)C)cccc12)C(=O)O (Dansyl-GCALL-OH)
< 5 |  |  | CC(C)C[C@H](NC(=O)[C@@H](NC(=O)[C@H](CC(C)C)NC(=O)[C@H](CS)NC(=O)CNS(=O)(=O)c1cccc2c(N(C)C)cccc12)C(C)C)C(=O)O (Dansyl-GCLVL-OH)
61 | Active | 23 | CC[C@H](C)[C@H](NC(=O)[C@H](CS)NC(=O)[C@H](CS)NC(=O)CNS(=O)(=O)c1cccc2c(N(C)C)cccc12)C(=O)N[C@@H](CC(C)C)C(=O)O (Dansyl-GCCIL-OH)
0 | inactive |  | CC(C)C[C@H](NC(=O)[C@H](CS)NC(=O)CNC(=O)[C@H](CS)NC(=O)CNS(=O)(=O)c1cccc2c(N(C)C)cccc12)C(=O)O (Dansyl-GCGCL-OH)
52 | Active | 47 | CC[C@H](C)[C@H](NC(=O)[C@@H](NC(=O)[C@H](CS)NC(=O)CNS(=O)(=O)c1cccc2c(N(C)C)cccc12)C(C)C)C(=O)N[C@@H](CC(C)C)C(=O)O (Dansyl-GCVIL-OH)
0 | inactive |  | CC(C)C[C@H](NC(=O)CNC(=O)CNC(=O)[C@H](CS)NC(=O)CNS(=O)(=O)c1cccc2c(N(C)C)cccc12)C(=O)O (Dansyl-GCGGL-OH)
11 | Active | 7 | CC(C)C[C@H](NC(=O)[C@@H](NC(=O)[C@H](CS)NC(=O)[C@H](CS)NC(=O)CNS(=O)(=O)c1cccc2c(N(C)C)cccc12)C(C)C)C(=O)O (Dansyl-GCCVL-OH)
0 |  |  | CC(C)C[C@H](NC(=O)[C@@H](NC(=O)[C@H](CO)NC(=O)[C@H](CS)NC(=O)CNS(=O)(=O)c1cccc2c(N(C)C)cccc12)C(C)C)C(=O)O (Dansyl-GCSVL-OH)
< 5 |  |  | CC(C)C[C@H](NC(=O)[C@@H](NC(=O)[C@H](CCCCN)NC(=O)[C@H](CS)NC(=O)CNS(=O)(=O)c1cccc2c(N(C)C)cccc12)C(C)C)C(=O)O (Dansyl-GCKVL-OH)
0 | inactive |  | CC(C)C[C@H](NC(=O)CNC(=O)[C@@H](NC(=O)[C@H](CS)NC(=O)CNS(=O)(=O)c1cccc2c(N(C)C)cccc12)C(C)C)C(=O)O (Dansyl-GCVGL-OH)
